Experimental data from ChEMBL document CHEMBL1138555, “N-acylated and N,N'-diacylated imidazolidine-2-thione derivatives and N,N'-diacylated tetrahydropyrimidine-2(1H)-thione analogues: synthesis and antiproliferative activity” (Eur J Med Chem, 2009).

Test system: MT4
Experiment: Antiproliferative activity against human MT4 cells assessed as reduction of growth by MTT assay
Format: functional, cell-based
Outline: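 MT-4 lymphoblastoid T cells (ATCC) in RPMI 1640 with 10% FCS, penicillin/streptomycin, checked for mycoplasma. 1 × 10⁴ mock-infected cells per well with serial dilutions from a 100 mM DMSO stock. Incubated 4 days at 37 °C, viable cells counted by MTT. IC50 versus untreated controls by linear regression. Mean of three separate experiments.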

SMILES | IC50 [µM]
CC(=O)/C(=C/N1CCN(C(=O)c2ccco2)C1=O)C(=O)c1ccccc1 | > 100
O=CN1CCN(C(=O)c2ccccc2)C1=S | 12
Cc1ccccc1C(=O)N1CCN(C(=O)c2ccccc2C)C1=S | > 100
O=C(c1ccc(Cl)c([N+](=O)[O-])c1)N1CCN(C(=O)c2ccc(Cl)c([N+](=O)[O-])c2)C1=S | 11
O=C(c1ccccc1Cl)N1CCCN(C(=O)c2ccccc2Cl)C1=S | > 100
O=C(c1cccs1)N1CCCN(C(=O)c2cccs2)C1=S | > 100
Cc1ccc(C(=O)N2CCCN(C(=O)c3ccc(C)cc3)C2=S)cc1 | > 100
CC(=O)N1CCN(C(C)=O)C1=S | > 100
O=C(c1ccccc1)N1CCCN(C(=O)c2ccccc2)C1=S | > 100
Cc1ccc(C(=O)N2CCN(C(=O)c3ccc(C)cc3)C2=S)cc1 | 35
O=C(c1ccc(Cl)c(Cl)c1)N1CCCN(C(=O)c2ccc(Cl)c(Cl)c2)C1=S | 72
CC(=O)N1CCN(C=O)C1=S | > 100
CC(C)(C)C(=O)N1CCN(C=O)C1=S | 43
O=C(c1cccc([N+](=O)[O-])c1)N1CCN(C(=O)c2cccc([N+](=O)[O-])c2)C1=S | > 100
O=C(c1ccccc1Cl)N1CCN(C(=O)c2ccccc2Cl)C1=S | 54
COc1ccc(C(=O)N2CCN(C(=O)c3ccc(OC)cc3)C2=S)cc1 | > 100

SMILES | IC50 [µM]
O=C(c1ccc(Cl)cc1Cl)N1CCCN(C(=O)c2ccc(Cl)cc2Cl)C1=S | > 100
O=C(c1cc(Cl)cc(Cl)c1)N1CCCN(C(=O)c2cc(Cl)cc(Cl)c2)C1=S | 30
N#CC(C#N)=CN1CCN(C(=O)c2ccco2)C1=O | > 100
CCOC(=O)/C(=C/N1CCN(C(=O)c2ccco2)C1=O)C(=O)c1ccccc1 | 43
O=C(c1ccc(Cl)cc1)N1CCN(C(=O)c2ccc(Cl)cc2)C1=S | 9.9
O=CN1CCN(C(=O)/C=C/c2ccccc2)C1=S | > 100
O=C(c1cccc(Cl)c1)N1CCN(C(=O)c2cccc(Cl)c2)C1=S | 35
O=C(c1ccccc1)N1CCN(C(=O)c2ccccc2)C1=S | 94
O=C(c1cccc2ccccc12)N1CCN(C(=O)c2cccc3ccccc23)C1=S | 13
CC(C)(C)C(=O)/C(C#N)=C/N1CCN(C(=O)c2ccco2)C1=S | 14
O=C(c1ccco1)N1CCCN(C(=O)c2ccco2)C1=S | 36
O=C(c1ccc(Cl)cc1)N1CCCN(C(=O)c2ccc(Cl)cc2)C1=S | 38
COc1cc(C(=O)N2CCCN(C(=O)c3cc(OC)c(OC)c(OC)c3)C2=S)cc(OC)c1OC | > 100
Cc1ccc(C(=O)N2CCN(C=O)C2=S)cc1 | 31
CC(C)(C)c1ccc(C(=O)N2CCN(C(=O)c3ccc(C(C)(C)C)cc3)C2=S)cc1 | > 100
